According to ChEMBL document CHEMBL4014343 (J Med Chem, 2017):
Activity calls are given as the source filed them. The calls are words filed in the database; no cut-off is given here.

How the values were obtained:
OVCAR-8 = experiment: Growth inhibition of human OVCAR8 cells incubated for 48 hrs by sulforhodamine B assay; type: functional, cell-based
NCI-H23 = experiment: Growth inhibition of human NCI-H23 cells incubated for 48 hrs by sulforhodamine B assay; type: functional, cell-based
SK-OV-3 = experiment: Growth inhibition of human SKOV3 cells incubated for 48 hrs by sulforhodamine B assay; type: functional, cell-based
DU-145 = experiment: Growth inhibition of human DU145 cells incubated for 48 hrs by sulforhodamine B assay; type: functional, cell-based
M14 = experiment: Growth inhibition of human M14 cells incubated for 48 hrs by sulforhodamine B assay; type: functional, cell-based
LOX IMVI = experiment: Growth inhibition of human LOXIMVI cells incubated for 48 hrs by sulforhodamine B assay; type: functional, cell-based
[1] = target: T1, Insulin-like growth factor 1 receptor (Homo sapiens, UniProt P08069); experiment: Inhibition of IGF1R in human HeLa cells assessed as reduction in Akt phosphorylation at Ser473 residue after 24 hrs by immunoblot analysis; type: cell-based
Method in brief: (§1)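 Cells in their medium with 10% FBS exposed to rising concentrations for 24 h; whole-cell lysates immunoblotted for p-Akt (S473) and total Akt; PI3K inhibitor at 10 μM as positive control.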

[2] = target: Serine/threonine-protein kinase Chk2 (Homo sapiens) (UniProt O96017); experiment: Inhibition of CHK2 (unknown origin) at 1 uM
Method in brief: (§2)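 Single-point profiling at 1 μM in a 22-kinase panel, performed externally by ProQinase; activity read as residual percent of control.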

HL-60(TB) = experiment: Growth inhibition of human HL-60(TB) cells incubated for 48 hrs by sulforhodamine B assay; type: functional, cell-based
[3] = target: T2, Aurora kinase A (Homo sapiens) (UniProt O14965); experiment: Inhibition of human N-terminal GST/His6-tagged Aurora A (M1 to S403 residues) expressed in baculovirus infected sf9 cells at 1 uM using tetra(LRRLSLG) as substrate by filter binding assay; method in brief: as §2
T2 sequence (whole entry): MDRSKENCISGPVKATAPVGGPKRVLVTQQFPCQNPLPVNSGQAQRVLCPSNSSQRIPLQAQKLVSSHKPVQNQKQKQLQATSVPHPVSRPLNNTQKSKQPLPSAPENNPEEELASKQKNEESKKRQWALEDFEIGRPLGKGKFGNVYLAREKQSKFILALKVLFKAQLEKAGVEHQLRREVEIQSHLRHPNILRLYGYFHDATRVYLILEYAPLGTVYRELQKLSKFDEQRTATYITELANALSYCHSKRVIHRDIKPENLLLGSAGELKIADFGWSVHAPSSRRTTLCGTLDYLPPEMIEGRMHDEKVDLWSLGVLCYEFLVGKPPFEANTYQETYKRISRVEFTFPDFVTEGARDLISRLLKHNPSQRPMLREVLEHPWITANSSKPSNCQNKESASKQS

HCC 2998 = experiment: Growth inhibition of human HCC2998 cells incubated for 48 hrs by sulforhodamine B assay; type: functional, cell-based
[4] = target: T1, Insulin-like growth factor 1 receptor; experiment: Inhibition of IGF1R in human MCF7 cells assessed as reduction in Akt phosphorylation at Ser473 residue at 1 uM after 15 mins by immunoblot analysis; type: cell-based
Method in brief: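 MCF7 exposed to 1 μM and harvested at 15 min, 30 min, 1, 4 and 6 h; lysates immunoblotted with p-Akt (S473) antibody.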

MDA-MB-468 = experiment: Growth inhibition of human MDA-MB-468 cells incubated for 48 hrs by sulforhodamine B assay; type: functional, cell-based
[5] = target: Aurora kinase B (Homo sapiens) (UniProt Q96GD4); experiment: Inhibition of human N-terminal GST/His6-tagged Aurora B (A2 to A344 residues) expressed in sf9 cells at 1 uM using tetra(LRRLSLG) as substrate by filter binding assay; method in brief: as §2
UO-31 = experiment: Growth inhibition of human UO31 cells incubated for 48 hrs by sulforhodamine B assay; type: functional, cell-based
Method in brief: (§3)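 NCI-60 panel growth inhibition, run by the U.S. National Cancer Institute; GI50 values are means of two test series.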

SF-539 = experiment: Growth inhibition of human SF539 cells incubated for 48 hrs by sulforhodamine B assay; type: functional, cell-based
SK-MEL-5 = experiment: Growth inhibition of human SK-MEL-5 cells incubated for 48 hrs by sulforhodamine B assay; type: functional, cell-based
[6] = target: T1, Insulin-like growth factor 1 receptor; experiment: Inhibition of IGF1R in human PANC1 cells assessed as reduction in Akt phosphorylation at Ser473 residue after 24 hrs by immunoblot analysis; type: cell-based; method in brief: as §1
NCI-H460 = experiment: Growth inhibition of human NCI-H460 cells incubated for 48 hrs by sulforhodamine B assay; type: functional, cell-based
A549 = experiment: Growth inhibition of human A549/ATCC cells incubated for 48 hrs by sulforhodamine B assay; type: functional, cell-based
HOP-62 = experiment: Growth inhibition of human HOP62 cells incubated for 48 hrs by sulforhodamine B assay; type: functional, cell-based
MOLT-4 = experiment: Growth inhibition of human MOLT4 cells incubated for 48 hrs by sulforhodamine B assay; type: functional, cell-based
NCI-H226 = experiment: Growth inhibition of human NCI-H226 cells incubated for 48 hrs by sulforhodamine B assay; type: functional, cell-based
UACC-62 = experiment: Growth inhibition of human UACC62 cells incubated for 48 hrs by sulforhodamine B assay; type: functional, cell-based; method in brief: as §3
MCF7 [7] = experiment: Cell cycle arrest in human MCF7 cells assessed as accumulation at G2/M phase up to 1 uM after 24 to 48 hrs by propidium iodide staining based FACS analysis; type: functional
Method in brief: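 MCF7 cells grown 24 h in DMEM with 10% FBS and 1% PS, then exposed to 1 μM for 24 and 48 h. Pellets fixed in 70% ethanol for at least 24 h, washed twice in ice-cold PBS, treated with RNase A (50 μg/mL, 1 h, 37 °C), stained with PI (50 μg/mL, 5 min), and DNA content read by FACS.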

IGROV-1 = experiment: Growth inhibition of human IGROV1 cells incubated for 48 hrs by sulforhodamine B assay; type: functional, cell-based
[8] = target: T1, Insulin-like growth factor 1 receptor; experiment: Inhibition of recombinant human N-terminal GST/His6-tagged IGF1R (M954 to C1367 residues) expressed in sf9 cells assessed as residual activity at 1 uM using Poly(Glu,Tyr)4:1 as substrate by filter binding assay relative to control; method in brief: as §2
SK-MEL-2 = experiment: Growth inhibition of human SK-MEL-2 cells incubated for 48 hrs by sulforhodamine B assay; type: functional, cell-based
PC-3 = experiment: Growth inhibition of human PC3 cells incubated for 48 hrs by sulforhodamine B assay; type: functional, cell-based
MCF7 [9] = experiment: Induction of apoptosis in human MCF7 cells at 0.5 uM after 24 hrs by Annexin V-FITC/propidium iodide staining based FACS analysis; type: functional, cell-based
Method in brief: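 MCF7 grown 24 h in DMEM/10% FBS/1% PS, exposed 24 h, pelleted, stained with FITC-annexin V in HEPES binding buffer (pH 7.4, 1.8 mM CaCl2) 15 min dark at rt, then PI 10 min, analysed by flow cytometry; bortezomib positive control.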

NCI-H522 = experiment: Growth inhibition of human NCI-H522 cells incubated for 48 hrs by sulforhodamine B assay; type: functional, cell-based
SF-295 = experiment: Growth inhibition of human SF295 cells incubated for 48 hrs by sulforhodamine B assay; type: functional, cell-based

T1 sequence (P08069 31-736 limits assumed): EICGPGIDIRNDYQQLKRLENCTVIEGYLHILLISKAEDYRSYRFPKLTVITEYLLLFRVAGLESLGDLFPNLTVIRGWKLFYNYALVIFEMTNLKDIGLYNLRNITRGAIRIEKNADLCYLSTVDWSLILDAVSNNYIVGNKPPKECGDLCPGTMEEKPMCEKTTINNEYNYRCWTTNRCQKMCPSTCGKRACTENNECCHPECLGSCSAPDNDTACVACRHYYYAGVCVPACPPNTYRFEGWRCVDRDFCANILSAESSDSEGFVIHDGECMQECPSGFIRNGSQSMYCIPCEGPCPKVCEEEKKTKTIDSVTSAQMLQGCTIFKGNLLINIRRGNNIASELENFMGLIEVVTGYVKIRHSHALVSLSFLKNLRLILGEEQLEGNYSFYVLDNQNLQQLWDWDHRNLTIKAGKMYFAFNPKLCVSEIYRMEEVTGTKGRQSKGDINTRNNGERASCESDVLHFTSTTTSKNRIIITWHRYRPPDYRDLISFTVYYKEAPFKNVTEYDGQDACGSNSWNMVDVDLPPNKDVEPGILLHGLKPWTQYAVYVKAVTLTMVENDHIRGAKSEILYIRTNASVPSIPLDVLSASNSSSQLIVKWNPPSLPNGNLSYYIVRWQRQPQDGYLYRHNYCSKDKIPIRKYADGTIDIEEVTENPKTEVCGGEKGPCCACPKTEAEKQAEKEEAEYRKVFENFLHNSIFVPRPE
T1 sequence (P08069 741-1367 limits assumed): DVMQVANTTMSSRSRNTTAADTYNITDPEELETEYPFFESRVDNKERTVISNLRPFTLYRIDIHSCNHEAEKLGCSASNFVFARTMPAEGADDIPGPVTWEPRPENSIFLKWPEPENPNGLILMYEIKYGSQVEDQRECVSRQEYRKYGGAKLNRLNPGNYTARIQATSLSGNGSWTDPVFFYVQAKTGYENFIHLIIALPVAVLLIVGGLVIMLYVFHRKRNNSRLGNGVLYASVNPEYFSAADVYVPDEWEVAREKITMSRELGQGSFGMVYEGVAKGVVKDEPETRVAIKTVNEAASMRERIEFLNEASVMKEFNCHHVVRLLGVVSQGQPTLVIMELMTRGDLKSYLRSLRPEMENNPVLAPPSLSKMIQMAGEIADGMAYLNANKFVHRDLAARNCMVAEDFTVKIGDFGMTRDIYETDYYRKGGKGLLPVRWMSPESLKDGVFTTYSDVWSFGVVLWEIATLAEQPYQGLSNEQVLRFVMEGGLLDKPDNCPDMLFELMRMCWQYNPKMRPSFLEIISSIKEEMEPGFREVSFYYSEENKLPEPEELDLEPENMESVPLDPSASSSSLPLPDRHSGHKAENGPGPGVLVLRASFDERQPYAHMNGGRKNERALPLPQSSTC
Aurora kinase B (Homo sapiens), sequence (Q96GD4 whole entry, the tested form may be a part): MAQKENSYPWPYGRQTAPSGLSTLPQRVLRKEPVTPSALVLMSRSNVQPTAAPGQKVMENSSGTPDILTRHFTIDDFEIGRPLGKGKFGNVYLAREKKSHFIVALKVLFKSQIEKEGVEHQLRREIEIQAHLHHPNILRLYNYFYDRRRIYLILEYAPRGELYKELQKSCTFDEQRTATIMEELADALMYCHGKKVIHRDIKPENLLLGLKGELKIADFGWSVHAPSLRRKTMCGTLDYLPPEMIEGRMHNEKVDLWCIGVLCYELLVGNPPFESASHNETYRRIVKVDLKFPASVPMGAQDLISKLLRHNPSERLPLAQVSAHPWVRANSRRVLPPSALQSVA
Serine/threonine-protein kinase Chk2 (Homo sapiens), sequence (O96017 whole entry): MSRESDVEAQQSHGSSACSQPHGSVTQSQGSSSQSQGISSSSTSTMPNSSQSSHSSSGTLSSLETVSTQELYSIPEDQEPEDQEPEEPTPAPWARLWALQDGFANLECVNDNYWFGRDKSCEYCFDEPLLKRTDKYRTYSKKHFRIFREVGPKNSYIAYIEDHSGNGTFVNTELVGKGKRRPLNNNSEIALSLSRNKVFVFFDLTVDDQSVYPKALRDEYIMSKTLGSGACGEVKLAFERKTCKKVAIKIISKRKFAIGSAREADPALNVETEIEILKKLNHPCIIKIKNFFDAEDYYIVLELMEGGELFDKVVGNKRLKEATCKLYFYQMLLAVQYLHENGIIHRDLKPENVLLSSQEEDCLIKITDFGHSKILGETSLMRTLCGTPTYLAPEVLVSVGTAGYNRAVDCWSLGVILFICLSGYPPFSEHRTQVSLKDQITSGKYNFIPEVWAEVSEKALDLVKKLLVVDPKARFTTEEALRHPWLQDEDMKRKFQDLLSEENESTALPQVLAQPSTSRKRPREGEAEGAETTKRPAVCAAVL

CN1CCN(CCO/N=C2/C(=C3/C(=O)Nc4ccccc43)Nc3ccccc32)CC1
growth inhibition (GI) (OVCAR-8): Active | growth inhibition (GI) (NCI-H23): Active | growth inhibition (GI) (SK-OV-3): Active | growth inhibition (GI) (DU-145): Active | growth inhibition (GI) (M14): Active | growth inhibition (GI) (LOX IMVI): Active | inhibition [1]: Dose-dependent effect | inhibition [2]: inactive | growth inhibition (GI) (HL-60(TB)): Active | inhibition [3]: inactive | growth inhibition (GI) (HCC 2998): Active | inhibition [4]: Active | growth inhibition (GI) (MDA-MB-468): Active | inhibition [5]: inactive | growth inhibition (GI) (UO-31): Active | growth inhibition (GI) (SF-539): Active | growth inhibition (GI) (SK-MEL-5): Active | inhibition [6]: Dose-dependent effect | growth inhibition (GI) (NCI-H460): Active | growth inhibition (GI) (A549): Active | growth inhibition (GI) (HOP-62): Active | growth inhibition (GI) (MOLT-4): Active | growth inhibition (GI) (NCI-H226): Active | growth inhibition (GI) (UACC-62): Active | Activity (MCF7 [7]): Active | growth inhibition (GI) (IGROV-1): Active | Activity [8]: 30% | growth inhibition (GI) (SK-MEL-2): Active | growth inhibition (GI) (PC-3): Active | Activity (MCF7 [9]): Active | growth inhibition (GI) (NCI-H522): Active | growth inhibition (GI) (SF-295): Active
